Activity calls are given as the source filed them.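 Rule for the calls, unless noted: active = fluorescence slope after compound addition differing from the mean of all screened samples at 99.7% confidence, in either direction; inactive = the rest.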

Assay [1] can be described thus: inhibitors of TNFa-induced NFkB p65 translocation, primary screen, imaging, HUVEC, MLSMR starter and 10KST1 sets (AID 438;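 active = inhibition above 20% together with a positive visual image hit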;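 note: compound added about 3h40 before a 20 min TNFalpha stimulation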;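 for inhibition: signal is the nuclear over cytoplasmic p65 intensity ratio per well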). The settings on record: HUVEC TNFa-induced p65 nuclear translocation; cell count: measured here: nuclei count (cytotoxicity indicator), at 2.08 µM; inhibition: at 2 µM, stronger effect = higher value, 0% TNFa-plus-vehicle, 100% no-TNFa wells.
Assay [2] in a line: reduction of polyQ htt aggregates in cells – imaging, exon1htt(103Q)mCFP cells, high-content imaging, primary screen (AID 483;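 active = visual image review flags a hit and inhibition of aggregation exceeds 20%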;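 note: compound exposure lasted 3 days before fixation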;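 for nuclei count: percent of the per-plate median nuclei count of sample wells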). The settings on record: exon1htt(103Q)mCFP cell line, aggregate imaging, at 2 µM; inhibition of aggregation: stronger effect = higher value; nuclei count: measured here: cell count, toxicity.
Assay [3] in a line: endothelial E-selectin expression blockers – imaging, HUVEC, immunofluorescence, MLSMR starter and 10KST1 sets, primary screen (AID 487;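 active = visually confirmed hit in the image check and inhibition above 20%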;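 for inhibition: signal is fraction of cell area covered by stained E-selectin grains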;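 for nuclei count: 100% = median nuclei count of all wells on the same plate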). The settings on record: HUVEC TNFalpha-induced E-selectin immunofluorescence imaging, at 2 µM; inhibition: stronger effect = higher value; nuclei count: measured here: cell number, toxicity.
In assay [4] the target is Voltage-gated potassium channel subunit beta-2 (Rattus norvegicus) (UniProt P62483). The assay can be described thus: inhibitors of rat Kvbeta2 reductase activity – biochemical, NADPH fluorescence, primary screen (AID 622;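 active = fluorescence slope higher than the sample average by over 3 SD, cut at about -0.22 in these data, passing the limit was not always enough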;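 note: slope of raw intensity against log time taken from 70 to 1610 s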). The settings on record: recombinant KvBeta, 4-cyanobenzaldehyde reduction, at 10 µM, stronger effect = higher value.
For assay [5] the target is unchanged. The assay can be described thus: enhancers of rat Kvbeta2 NADPH turnover – biochemical, NADPH fluorescence, primary screen (AID 623;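 active = NADPH fluorescence slope more negative than the mean of all samples by about 3 SD, 99.7% confidence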;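 note: fluorescence intensity change per second fitted from 20 to 320 s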). The following applies: Recombinant KvBeta, NADPH fluorescence decrease slope, 10 min; at 10 µM; stronger effect = lower value.
Assay [6] has as its target Alpha-2C adrenergic receptor (Homo sapiens) (UniProt P18825). Kind of assay: compounds altering alpha2C-coupled GIRK flux – cell-based, HEK293 alpha2C/GIRK1/2, thallium flux, primary screen (AID 624).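 Note: slope of fluorescence ratio to pre-addition baseline per second over 15 to 24 s.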 The settings on record: thallium flux BTC fluorescence, at 10 µM, actives lie on both sides.
Assay [7] in a line: inhibitors of larval lipid processing in zebrafish, primary screen, whole organism, PED6 fluorescence, gall bladder and intestine (AID 686;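 active = a full or partial loss of lipid-probe fluorescence in the fish gall bladder, intestine or both, judged by eye; inactive = no fluorescence loss, or compound toxic to the fish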;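 note: signal comes from phospholipase A2 cleavage of quenched PED6 carried via bile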). The following applies: Zebrafish larvae PED6 lipid processing, fluorescence scoring; screened at 20 µM (by protocol). Put shortly: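 Doses: 20 µM single dose. Test system: live zebrafish larvae aged 5-7 days, whole organism. Quantity: five larvae per well. Measured by: By-eye fluorescence microscopy. Reagent: ingested quenched lipid PED6 at 100 nM. Read-out: visual per-well fluorescence inhibition score. Times: overnight exposure of larvae to compound plus PED6.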

Assay [8] can be described thus: blockers of RIG-like receptor reporter activation – cell-based, Sendai virus stimulus, luciferase, 10K MLSCN set, TLR/RLR signaling modifier project, primary screen (AID 602276;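 active = inhibition at or above 50% at 10 µM; inactive = inhibition below 50%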;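 note: firefly luciferase from ISG56 promoter only with Renilla not read in this screen; 0% = Sendai virus plus DMSO and 100% = medium plus DMSO without virus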). The following applies: HEK293 RL24 IRF3 luciferase reporter, at 10 µM, stronger effect = higher value.
Assay [9] is described as follows: TLR3 IRF3 reporter activation blockers – cell-based, poly I:C stimulus, luciferase, 10K MLSCN set, primary screen (AID 602277;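 active = inhibition of the reporter signal at or above 50%; inactive = inhibition below 50%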). The following applies: HEK293-TLR3 RL24 IRF3 luciferase reporter, at 10 µM, stronger effect = higher value.

Chain of Voltage-gated potassium channel subunit beta-2 (Rattus norvegicus) (P62483 whole entry, looked up): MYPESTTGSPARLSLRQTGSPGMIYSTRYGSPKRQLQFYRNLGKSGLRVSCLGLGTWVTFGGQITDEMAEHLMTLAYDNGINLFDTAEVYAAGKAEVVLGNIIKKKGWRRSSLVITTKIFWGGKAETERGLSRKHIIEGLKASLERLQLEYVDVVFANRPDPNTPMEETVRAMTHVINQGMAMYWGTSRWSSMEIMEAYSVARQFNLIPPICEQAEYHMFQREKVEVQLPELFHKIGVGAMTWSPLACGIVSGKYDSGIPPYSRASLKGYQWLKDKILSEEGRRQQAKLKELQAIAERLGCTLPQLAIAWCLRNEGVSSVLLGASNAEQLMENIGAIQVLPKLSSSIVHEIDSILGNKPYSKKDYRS
Chain of Alpha-2C adrenergic receptor (Homo sapiens) (P18825 whole entry, looked up): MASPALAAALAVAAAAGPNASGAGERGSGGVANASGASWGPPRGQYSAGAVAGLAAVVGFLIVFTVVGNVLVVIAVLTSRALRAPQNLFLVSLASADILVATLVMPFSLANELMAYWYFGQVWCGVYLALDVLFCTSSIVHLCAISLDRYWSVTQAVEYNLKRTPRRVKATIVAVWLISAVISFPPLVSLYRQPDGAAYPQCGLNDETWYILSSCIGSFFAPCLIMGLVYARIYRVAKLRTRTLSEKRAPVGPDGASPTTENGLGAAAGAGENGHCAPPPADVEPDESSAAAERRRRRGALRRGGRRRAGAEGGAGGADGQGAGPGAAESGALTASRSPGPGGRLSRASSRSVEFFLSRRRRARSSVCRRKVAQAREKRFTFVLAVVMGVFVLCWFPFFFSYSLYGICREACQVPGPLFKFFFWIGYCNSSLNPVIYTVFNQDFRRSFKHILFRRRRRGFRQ

In the case of `CCN(C(=O)c1cccs1)c1nnc(-c2ccncc2)s1`, in [1], the cell count is 737. The inhibition is -7.1% (inactive) in assay [1], -80% (inactive) in [3], -7.04% (inactive) in assay [8] and -41.1% (inactive) in [9]. Besides, the inhibition of aggregation in assay [2] is -14.4% (inactive). Moreover, the nuclei count in assay [2] amounted to 104%; in assay [3], 115%. Moreover, the fluorescence slope in [4] was -0.374 (inactive). In addition, the NADPH fluorescence slope in assay [5] is -7.1e-05 (inactive). Moreover, the slope in assay [6] was 0.00498 (inactive). For the same molecule, the outcome in [7] was inactive.
Regarding `COc1cccc2c(=O)cc(C)n(CC(=O)Nc3ccc(C)c(C)c3)c12`, the cell count in assay [1] stood at 456. The inhibition in [1] was 9.4% (inactive); in assay [3] it was 46.9% (inactive); in assay [8], 0.857% (inactive); in assay [9], -0.697% (inactive). The inhibition of aggregation in assay [2] is -8.4% (inactive). Also, the nuclei count in assay [2] turned out to be 50.1%; in assay [3] it was 85.2%. Further, the fluorescence slope in assay [4] is -0.364 (inactive). Further, the NADPH fluorescence slope in assay [5] was -4.9e-05 (inactive). For the same molecule, the slope in [6] is 0.00483 (inactive). Besides, the molecule was called inactive in assay [7].
Turning to `CCCN1Cc2cccc(C(=O)NC3CCCC3)c2C1=O`, in assay [1], the cell count is 653. The inhibition in assay [1] is 0.7% (inactive); in assay [3] it was -62.4% (inactive); in [8] it was 11.8% (inactive); in [9], 22.8% (inactive). The inhibition of aggregation in assay [2] was 14% (inactive). The nuclei count in assay [2] was 95.2%; in [3], 101%. Also, the fluorescence slope in [4] was -0.349 (inactive). In assay [5], the NADPH fluorescence slope is -6.1e-05 (inactive). In addition, the slope in [6] is 0.0059 (inactive). Further, the outcome in [7] was inactive.
As for `Cc1ccc(CN2C(=O)CCC2C(=O)NCCCN2CCCC(C)C2)cc1` (stereo not drawn), in [1], the cell count worked out at 436. Moreover, the inhibition in assay [1] was 6.9% (inactive); in assay [3], -43.5% (inactive); in assay [8] it was -5.02% (inactive); in [9] it was 4.05% (inactive). The inhibition of aggregation in [2] is -3.9% (inactive). Moreover, the nuclei count in assay [2] was 106%; in assay [3] it was 129%. The fluorescence slope in assay [4] was -0.434 (inactive). Besides, the NADPH fluorescence slope in [5] is -2.5e-05 (inactive). Also, the slope in assay [6] was 0.0056 (inactive). In [7], the molecule was classed as inactive.
In the case of `COCCN(CCOC)C(=O)CCn1c(=O)oc2ccccc21`, in assay [1], the cell count worked out at 589. Moreover, the inhibition in [1] is 3.3% (inactive); in assay [3], 37.7% (inactive); in [8], 17.5% (inactive); in assay [9], 8.78% (inactive). Also, in [2], the inhibition of aggregation was 2.1% (inactive). In addition, the nuclei count was 107% in assay [2] and 100% in assay [3]. Further, in assay [4], the fluorescence slope was -0.462 (inactive). Moreover, in [5], the NADPH fluorescence slope is -5.7e-05 (inactive). Besides, the slope in assay [6] is 0.00623 (inactive). Besides, the molecule was called inactive in [7].
For the molecule `Cc1ccc2cc(C(c3nnnn3C3CCCC3)N3CCN(c4ccc(F)cc4)CC3)c(=O)[nH]c2c1` (stereo not drawn), in assay [1], the cell count is 586. For the same molecule, the inhibition in assay [1] was 7.2% (inactive); in assay [3] it was -31.9% (inactive); in assay [8], 23.2% (inactive); in [9], 34.2% (inactive). In assay [2], the inhibition of aggregation was -4.3% (inactive). For the same molecule, the nuclei count in assay [2] was found to be 99.8%; in assay [3], 130%. The fluorescence slope in assay [4] is -0.372 (inactive). For the same molecule, the NADPH fluorescence slope in assay [5] was -4.7e-05 (inactive). Further, the slope in assay [6] was 0.00624 (inactive). The outcome in [7] was “inactive; toxic”.
`Cc1csc(NC(=O)Nc2cccc(Cl)c2)n1`: the cell count in assay [1] turned out to be 506. The inhibition in assay [1] was 1.8% (inactive); in assay [3], -98.3% (inactive); in assay [8], -37.7% (inactive); in [9], -119% (inactive). In addition, the inhibition of aggregation in [2] is -3.3% (inactive). In addition, the figures for the nuclei count in assay [2] and in assay [3] were 97.5% and 113%, respectively. For the same molecule, the fluorescence slope in assay [4] was -0.373 (inactive). Besides, in assay [5], the NADPH fluorescence slope is -3.7e-05 (inactive). For the same molecule, the slope in assay [6] is 0.00525 (inactive). In addition, the outcome in assay [7] was “active; weak signal in gallbladder only”.
Consider `CS(=O)(=O)N(CC(=O)N1CCCCCC1)c1ccc(Br)cc1`, for which, in assay [1], the cell count was 485. In addition, the inhibition in [1] was -38.8% (inactive); in assay [3], 13.3% (inactive); in assay [8], 15.8% (inactive); in assay [9] it was 16% (inactive). Besides, in assay [2], the inhibition of aggregation is 20.1% (inactive). Moreover, the nuclei count in assay [2] is 81.6%; in assay [3] it was 95.6%. Further, the fluorescence slope in assay [4] was -0.353 (inactive). Further, in [5], the NADPH fluorescence slope is -5.4e-05 (inactive). In addition, in assay [6], the slope was 0.00619 (inactive). Besides, in assay [7], the result was inactive.
Turning to `O=S(=O)(c1cccc2c(S(=O)(=O)N3CCCC3)cccc12)N1CCCC1`, in assay [1], the cell count came out at 250. Moreover, the inhibition is -13.4% (inactive) in [1], -17.4% (inactive) in assay [3], 18.2% (inactive) in assay [8] and 21.9% (inactive) in [9]. Further, the inhibition of aggregation in assay [2] is -7.2% (inactive). The results for the nuclei count in [2] and in [3] were 118% and 88.6%, respectively. For the same molecule, the fluorescence slope in [4] is -0.355 (inactive). Moreover, the NADPH fluorescence slope in assay [5] was 6.6e-06 (inactive). The slope in [6] is 0.00452 (inactive). Also, the molecule was called inactive in [7].
For `COCCn1nnnc1SCC(=O)N1CCCCC1`, in [1], the cell count amounted to 344. For the same molecule, the inhibition in assay [1] is 1.6% (inactive); in assay [3], 6.2% (inactive); in assay [8], 17.3% (inactive); in assay [9], 14% (inactive). In addition, the inhibition of aggregation in assay [2] was 4.1% (inactive). The nuclei count in assay [2] came out at 102%; in assay [3], 121%. Besides, the fluorescence slope in assay [4] was -0.49 (inactive). In addition, the NADPH fluorescence slope in assay [5] was -9.6e-06 (inactive). Further, in assay [6], the slope is 0.00458 (inactive). In [7], the molecule was classed as inactive.
For `O=C(NCCC1=CCCCC1)C1CCN(S(=O)(=O)c2cnc[nH]2)CC1`, the cell count in assay [1] was 472. Moreover, the inhibition in assay [1] was 4.5% (inactive); in assay [3] it was -36.1% (inactive); in [8] it was 13.7% (inactive); in assay [9] it was 18.8% (inactive). In addition, the inhibition of aggregation in assay [2] was -8.6% (inactive). For the same molecule, the nuclei count in assay [2] is 93.1%; in assay [3], 117%. Besides, the fluorescence slope in assay [4] is -0.367 (inactive). Moreover, in [5], the NADPH fluorescence slope was -4.7e-05 (inactive). The slope in [6] was 0.0051 (inactive). Moreover, the molecule was called inactive in assay [7].
As to `COc1cc(NC(=O)Nc2cccc(C(C)=O)c2)cc(OC)c1OC`, the cell count in assay [1] turned out to be 674. For the same molecule, the inhibition in [1] is -9.3% (inactive); in assay [3], -136% (inactive); in assay [8], 14% (inactive); in [9], 12.9% (inactive). For the same molecule, in [2], the inhibition of aggregation is -22% (inactive). In addition, the nuclei count was 99.7% in [2] and 97.7% in [3]. Also, the fluorescence slope in [4] was -0.438 (inactive). Further, the NADPH fluorescence slope in [5] is -4.1e-05 (inactive). The slope in assay [6] is 0.00508 (inactive). Moreover, the molecule was classed as inactive in [7].
`O=C(Cc1cccs1)N(c1ccccc1)C1C=CS(=O)(=O)C1` (stereo not drawn): the cell count in assay [1] amounted to 294. For the same molecule, the inhibition in assay [1] is 4.2% (inactive); in assay [3], 8.4% (inactive); in assay [8], 10.7% (inactive); in [9], 15.6% (inactive). Moreover, the inhibition of aggregation in assay [2] is -21.3% (inactive). Also, the nuclei count worked out at 110% in [2] and 88.2% in assay [3]. The fluorescence slope in assay [4] was -0.376 (inactive). In addition, the NADPH fluorescence slope in [5] was -5.4e-05 (inactive). The slope in [6] was 0.0046 (inactive). Further, the molecule was called inactive in [7].
Take `COc1ccc2cc(C#N)c(N3CCN(Cc4nnnn4CCC(C)C)CC3)nc2c1`: the cell count in assay [1] worked out at 363. In addition, the inhibition was 7% (inactive) in assay [1], -5.8% (inactive) in [3], 12.8% (inactive) in [8] and -2.3% (inactive) in [9]. Further, in assay [2], the inhibition of aggregation was 20.7% (inactive). In addition, the nuclei count was found to be 85.8% in assay [2] and 78.1% in [3]. Besides, the fluorescence slope in [4] was -0.379 (inactive). For the same molecule, the NADPH fluorescence slope in [5] was -3.8e-05 (inactive). The slope in assay [6] is 0.00501 (inactive). Moreover, the molecule was classed as inactive in [7].

(Values after PubChem BioAssay.)
